Compound activity from PubChem BioAssay.
Dynein transport = blocks dynein driven cargo transport along microtubules; 3617.4 mouse cells, GR-EGFP nuclear translocation imaging; test concentration mostly 20 µM; stimulated with dexamethasone, 1 µM; active compounds read low; z-score, hits read low; actives 0.47% (n = 220,000);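 active means plate z-score of nuclear minus cytoplasmic receptor signal below a set negative limit, without overly bright fluorescence or cell loss, cut at about -3.5 in these data, passing the limit was not always enough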;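 further: z-score of nuclear minus cytoplasmic ring GR-EGFP intensity difference per well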
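Also added – dexamethasone, 1.0 µM final · Buffer or medium – tet-free, stripped-serum medium · Schedule – induction 48 h, compound 1 h, agonist 30 min · Detection – formaldehyde fixation, Hoechst nuclear stain, 10x automated fluorescence imaging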
HSV replic up = increases HSV replication in cells; HSV replication augmentation in cells, fold increase; maximum fold increase; actives 0.005% (n = 220,000); AID 1956; in the data active means maximum fold increase above about 1.5; inconclusive means no clear call, values can overlap the other calls; tested in PC3 cells
bCat nuc transl = beta-catenin nuclear translocation modulation; HeLa beta-catenin nuclear translocation, immunofluorescence imaging; nuclear translocation activity, % at 5 µM; actives 0.3% (n = 190,000);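 active means nuclear translocation activity above 50% at 5 µM, with a well cell count of 50 or more; inconclusive means wells under 50 cells across six images, flagged as toxic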;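 further: per-cell ratio of nuclear to cytoplasmic median beta-catenin stain intensity; plate controls were DMSO negative control for no effect and GSK-3 inhibitor IX positive control for full effect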
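Read-out: Nuclear/cytoplasmic beta-catenin signal ratio, % activation | Assay system: Human HeLa cell line | Times: 24 h compound exposure at 37°C, 5% CO2 | Signal: Fluorescence imaging of beta-catenin antibody stain plus DAPI | Dosing: 5 µM primary, 0.02–20 µM confirmation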
MT stabilize HCS = microtubule stabilization, imaging screen | HeLa tubulin immunostaining HCS, 24 h; share of cells brighter than vehicle mean+2SD | % tubulin-high responders, % at 10 µM | actives 0.83% (n = 200,000) | AID 2205;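 active means plate Z-score above 3 for both tubulin-high and condensed-nucleus cell shares, with cell loss under 80%, at 10 µM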;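 further: anti alpha tubulin signal scored within the nucleus-defined area of each cell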
Lmaj promast = inhibitors of Leishmania major promastigote growth. Leishmania major promastigotes, resazurin fluorescence viability. inhibition, % at 10 µM. actives 9% (n = 200,000). AID 1063; in the data active means inhibition above about 50%;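 further: promastigotes grown with compound for 44 hours at 28 °C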
The depositor's hits bear a star. Rows were chosen to be rich in hits. Some 8.9% of all compounds tested hit in one or more screens of this group.

`Cc1ccc(Sc2ccc(CO)cc2[N+](=O)[O-])cc1` gave Dynein transport -0.969, HSV replic up inactive, bCat nuc transl 5.9, MT stabilize HCS 4.3 and Lmaj promast -2.8.
Screening O=C(NCCCn1ccnc1)c1noc2c1CCc1ccccc1-2 returned Dynein transport 0.533, HSV replic up inactive, bCat nuc transl 2.4, MT stabilize HCS 2.4 and Lmaj promast 88.4*.
For COc1ccccc1NS(=O)(=O)c1ccc(Cl)cc1 the results were Dynein transport -0.371, HSV replic up inactive, bCat nuc transl -1.4, MT stabilize HCS 1.6 and Lmaj promast -3.2.
Screening CCCCOc1ccc(/C=C/C(=O)Nc2ccc(C(N)=O)cc2)cc1 returned Dynein transport 0.736, HSV replic up inactive, bCat nuc transl -1.9, MT stabilize HCS 2.9 and Lmaj promast 90.6*.
NC(=S)N/N=C/c1ccc(-c2ccc(Cl)c(Cl)c2)o1 was read as Dynein transport -0.431, HSV replic up inactive, bCat nuc transl 4.7, MT stabilize HCS 5.0 and Lmaj promast 96.2*.
`Cc1cc(Nc2ncc(Cl)cc2Cl)n(-c2ccccc2)n1` gave Dynein transport -1.06, HSV replic up inactive, bCat nuc transl -1.0, MT stabilize HCS 2.0 and Lmaj promast 0.8.
O=c1c2ccccc2n2c(-c3ccc(C(F)(F)F)cc3)nnc2n1Cc1ccccc1 was read as Dynein transport 0.579, HSV replic up inactive, bCat nuc transl -1.7, MT stabilize HCS 2.9 and Lmaj promast 14.8.
`CN(C)C(=O)CSc1nnc(-c2ccncc2)n1Cc1ccco1` gave Dynein transport -0.175, HSV replic up inactive, bCat nuc transl 2.3, MT stabilize HCS 3.0 and Lmaj promast -6.5.
Screening C/C(NCc1cccnc1)=C(\C#N)C(=O)NCc1ccccc1 returned Dynein transport -0.62, HSV replic up inactive, bCat nuc transl -3.4, MT stabilize HCS 1.7 and Lmaj promast 3.2.
`O=C(CC(=O)c1ccccc1O)c1ccc(F)cc1` gave Dynein transport -0.192, HSV replic up inactive, MT stabilize HCS 3.4 and Lmaj promast 97.4*.
Screening O=C(/C=C/c1cccs1)NC(=S)NNC(=O)Cc1cccs1 returned Dynein transport -1.06, HSV replic up inactive, bCat nuc transl 0.3, MT stabilize HCS 4.8 and Lmaj promast 63.8*.
`COCCN1C(=O)C(CC(=O)Nc2ccc(C(=O)O)cc2)SC1=Nc1ccccc1` (stereo not given) gave Dynein transport -0.201, MT stabilize HCS 1.1 and Lmaj promast -4.8.
For COc1cc(N=c2ssnc2Cl)c(OC)cc1Cl the results were Dynein transport -2.86, HSV replic up inactive, bCat nuc transl -4.6, MT stabilize HCS 4.1 and Lmaj promast 3.5.
Screening C=CCNCCOCCOc1ccc(C)cc1[N+](=O)[O-] returned Dynein transport -0.474, HSV replic up inactive, bCat nuc transl 0.9, MT stabilize HCS 2.2 and Lmaj promast 81.3*.
NC(=O)c1c(NC(=S)Nc2ccccc2)sc2c1CCCC2 was read as Dynein transport -0.765, HSV replic up inactive, bCat nuc transl -2.7, MT stabilize HCS 2.3 and Lmaj promast -1.4.
`CN(C)CCNCCCOc1ccccc1-c1ccccc1` gave Dynein transport -0.397, HSV replic up inactive, bCat nuc transl 0.9, MT stabilize HCS 3.7 and Lmaj promast 98.1*.
For Cc1cccn2c(=O)c3cc(C(N)=S)c(=N)n(CCCN4CCOCC4)c3nc12 the results were Dynein transport -0.00602, HSV replic up inactive, bCat nuc transl -0.8, MT stabilize HCS 1.5 and Lmaj promast 64.2*.
O=C(CS(=O)(=O)c1ccccc1)Nc1nc(-c2ccc(F)cc2)cs1 was read as Dynein transport -0.527, HSV replic up inactive, MT stabilize HCS 1.8 and Lmaj promast 6.7.
For Cc1cccc(CN2CCN(C(=S)Nc3ccccc3)CC2)c1 the results were Dynein transport -0.38, HSV replic up inactive, bCat nuc transl -0.2, MT stabilize HCS 0.8 and Lmaj promast -4.8.
For CN(C)c1ccc(/C=C/c2nnnn2-c2ccccc2)cc1 the results were Dynein transport -0.301, HSV replic up inactive, bCat nuc transl -1.7, MT stabilize HCS 3.7 and Lmaj promast 56.3*.
Screening Cc1cc(NC(=O)Nc2cccc(C(F)(F)F)c2)no1 returned Dynein transport 0.0144, HSV replic up inactive, bCat nuc transl -2.7, MT stabilize HCS 4.2 and Lmaj promast 8.4.
`COc1cccc(-c2cc(C(F)(F)F)n3nc(C(=O)N4CCCCC4c4cccnc4)cc3n2)c1` (stereo not given) gave Dynein transport -0.245, HSV replic up inactive, MT stabilize HCS 2.7 and Lmaj promast 89.3*.
`COC(=O)c1cn(C(=O)/C=C/c2ccc(OC)c(OC)c2)c2ccccc12` gave Dynein transport -2.1, HSV replic up inactive, bCat nuc transl 1.8, MT stabilize HCS 6.9 and Lmaj promast 26.4.
For O=C(Nc1ccc(N2CCN(c3ccc(O)cc3)CC2)cc1)Oc1ccccc1 the results were Dynein transport 1.04, HSV replic up inactive, bCat nuc transl 2.6, MT stabilize HCS 17.9* and Lmaj promast 3.9.
Cc1cccc(NC(=S)N(CCCN2CCOCC2)C(C)c2cc3ccccc3o2)c1C (stereo not given) was read as Dynein transport -1.13, HSV replic up inactive, MT stabilize HCS 2.9 and Lmaj promast 80.0*.
For CC(C)(C)c1ccc(C2(C)NC(=O)N(CC(=O)NCc3cccs3)C2=O)cc1 (stereo not given) the results were Dynein transport -0.547, HSV replic up inactive, MT stabilize HCS 1.3 and Lmaj promast 68.9*.
`Cc1cc(C(=O)N/N=C2/CC(C)CC(C)(C)C2)c(C)o1` (stereo not given) gave Dynein transport 0.299, HSV replic up inactive, bCat nuc transl -2.5, MT stabilize HCS 4.4 and Lmaj promast -6.9.
Screening CCCCC(=O)Nc1cccc(-c2nc3ncccc3o2)c1 returned Dynein transport -0.65, HSV replic up inactive, bCat nuc transl 1.3, MT stabilize HCS 4.6 and Lmaj promast 100.0*.
Screening CCOC(=O)C1(CCCc2ccccc2)CCN(Cc2cnc(C)s2)CC1 returned Dynein transport -0.823, HSV replic up inactive, bCat nuc transl -1.9, MT stabilize HCS 3.2 and Lmaj promast 77.4*.
For Cc1noc(C)c1COc1ccc(CC(=O)NCc2ccccc2)cc1 the results were Dynein transport 0.321, HSV replic up inactive, bCat nuc transl 29.2, MT stabilize HCS 19.7* and Lmaj promast 7.3.
Screening O=C1CC(N2CCN(C/C=C/c3ccccc3)CC2)C(=O)N1CCc1ccccc1 (stereo not given) returned Dynein transport 0.995, HSV replic up inactive, bCat nuc transl 2.4, MT stabilize HCS 6.1 and Lmaj promast 93.2*.
`CCOc1ccc(NCc2nnc(SCC(=O)Nc3nc(-c4ccccc4)cs3)n2-c2ccccc2)cc1` gave Dynein transport 0.122, HSV replic up inactive, bCat nuc transl -1.0, MT stabilize HCS 4.6 and Lmaj promast 94.8*.
